Only some compounds are listed: those with a hit (about 2% of all), similar ones and a draw of the others.
VLA-4 inh – inhibition in a human VLA-4 binding assay; inhibition, % (about 7 µM as worked out from the volumes in the protocol); 0.2% of 330,000 active; VLA-4 expressing cells, ligand binding flow cytometry; in the data active = inhibition above about 50%
Exocytosis inh – blocks lytic granule exocytosis; TALL-104 LAMP-1 surface exposure, flow cytometry; cells stimulated with thapsigargin and PMA; inhibition, % at 10 µM; AID 651702; 0.66% of 360,000 active;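 active = inhibition above about 55%, limit read from the data; inconclusive = no clear call, values can overlap the other calls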
ABCB6 inh MLPCN – human ABCB6 transporter inhibition. Q9NP58. K562-ABCB6 porphyrin accumulation, flow cytometry, 1 h; active compounds read low. fluorescence ratio to DMSO, % at 10 µM. 0.19% of 360,000 active. AID 602162;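 active = fluorescence ratio to DMSO below 75%, the collection mean minus 3 SD; inconclusive = too few cells collected in the well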;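 also: signal is porphyrin accumulated inside mitochondria; 100% equals median channel fluorescence of DMSO control wells; lower ratio means ABCB6 inhibition with less porphyrin fluorescence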
MT1-MMP act inh – MT1-MMP (human) activation inhibition. HT1080 RFP-PRO-GFP cells, GFP/RFP ratio fluorescence, overnight; percent of plate control window, DMSO zero. GFP/RFP ratio change, % at 20 µM. 0.061% of 360,000 active;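 active = GFP/RFP ratio change of at least 30% with cell ATP level not reduced by more than half and red fluorescence within 50% of control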
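Assay system: HT1080 RFP-PRO-GFP cells. Benchmarks: DMSO vehicle wells and RFP-L50D-GFP reporter cell wells. Times: overnight cell settling, then overnight compound exposure, 37 °C, 5% CO2. Compound: 20 µM single dose, 1% DMSO. Read-out basis: GFP/RFP fluorescence ratio.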
DAGLB inh – diacylglycerol lipase beta (human) inhibition. 0.059% of 340,000 active. Q8NCG7. HEK293T DAGLB membrane lysate, EnzChek fluorogenic substrate. AID 504411. inhibition, % at 5.17 µM; in the data active = inhibition above about 34%;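 also: 0% = enzyme with vehicle and 100% = wells lacking enzyme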
FGF22 binding – shifts melting point of recombinant human FGF22; recombinant FGF22 thermal shift, SYPRO orange fluorescence; percent of sucrose octasulfate shift, DMSO zero; activity (Tm shift, normalised), % at 9.99 µM; 1.5% of 340,000 active;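 active = mean Tm shift, scaled 0 neutral to 100 positive control, at about 1.3% or above, every replicate too, limit read from the data; inconclusive = no clear call, values can overlap the other calls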
The depositor's hits bear a star; i = inactive; u = inconclusive; x = no result shown.

SMILES | VLA-4 inh | Exocytosis inh | ABCB6 inh MLPCN | MT1-MMP act inh | DAGLB inh | FGF22 binding
O=[N+]([O-])c1cnc(Sc2ccncn2)c([N+](=O)[O-])c1 | x | 68* | 106 | 4 | -1 | 0
C[C@@H](C(=O)NCc1ccccc1)[C@@H]1C[C@@]1(C)[C@@H](NC(=O)OCc1ccccc1)c1ccccc1 | -5 | 12 | 103 | -12 | -3 | 0
COc1ccc(N2CS(=O)CC2=O)cc1 (centres undefined) | 5 | 14 | 105 | 3 | 0 | 43*
CCc1nc2sccc2c(=O)[nH]1 | 5 | 0 | 98 | 0 | 1 | 44*
CCC(=O)N[C@H]1CC[C@H](CC(=O)NCCN2CCCCC2)O[C@@H]1CO | x | x | x | x | x | 0
Cc1cc2ncc(C(=O)Nc3ccccc3)c(C)n2n1 | 8 | 1 | 99 | 6 | 0 | x
CC(C)NCC(O)COc1ccc(Br)cc1 (centres undefined) | -1 | -2 | 100 | 0 | 0 | 44*
CN(C1=C(N2CCCCC2)C(=O)c2ccccc2C1=O)c1ccccc1 | -2 | 36 | 95 | 4 | 38* | x
C[C@H](CO)N1C[C@H](C)[C@@H](CN(C)C(=O)c2ccccn2)Oc2cc(C#Cc3ccccc3)ccc2S1(=O)=O | x | x | x | x | x | 0
CC1(C)Cc2ccccc2C(=NCC(=O)O)N1 | 0 | -6 | 104 | 2 | 0 | 43*
C[C@@H]1CN([C@@H](C)CO)C(=O)Cc2cc(NS(C)(=O)=O)ccc2O[C@@H]1CN(C)Cc1ccc(C(F)(F)F)cc1 | x | x | x | x | x | 0
Cc1ccc(C(=O)NCC(=O)OCC(=O)NCC(F)(F)F)cc1 | 2 | -2 | 97 | -1 | 0 | 44*
C[C@@H]1CN([C@H](C)CO)C(=O)Cc2cc(NC(=O)Cc3cn(C)c4ccccc34)ccc2O[C@@H]1CN(C)C(=O)Nc1ccc(F)cc1 | x | x | x | x | x | 0
O=C(CCCCN1CCCCC1)c1ccccc1 | 7 | 8 | 98 | 4 | 1 | 0
O=C1N=C(N2CCOCC2)S/C1=C/c1ccc(-c2ccc(F)cc2)o1 | -1 | 8 | 101 | -12 | 3 | 0
COc1cc2nc(Nc3cccc(F)c3)nc(N)c2cc1OC | -2 | 62* | 92 | 16 | -1 | 0
Cc1sc2ncnc(N3CCN(Cc4ccccc4)CC3)c2c1-c1ccccc1 | -1 | 63* | 96 | -3 | -10 | 0
C[C@H]1CN([C@@H](C)CO)S(=O)(=O)c2ccc(/C=C/c3ccccc3)cc2O[C@@H]1CN(C)C(=O)c1ccncc1 | x | x | x | x | x | -1
CN(C)c1ccc(N=c2sc3ccccc3n2C)cc1 | 12 | 10 | 101 | -1 | -15 | x
CCC(C)NC(=O)c1c(N)n(/N=C/c2ccccn2)c2nc3ccccc3nc12 (centres undefined) | -17 | 56* | 90 | -1 | 0 | x
Cc1ccc(S(=O)(=O)N2CCN(C(=O)C3CCN(c4ncnc5sc(C)c(C)c45)CC3)CC2)c(C)c1 | x | -4 | 64* | 9 | 0 | 0
O=C(NC1CCC1)[C@@H]1[C@@H](CO)[C@@H]2Cn3c(ccc(-c4cncnc4)c3=O)[C@@H]2N1C(=O)NC1CCCC1 | x | x | x | x | x | 0
COCCCNC(=S)NC1CC2CCC(C1)N2Cc1ccccc1 (centres undefined) | 8 | -2 | 100 | 8 | 3 | 43*
O=C(CN1C(=O)c2cccc3cccc1c23)N1CCN(c2ccccc2)CC1 | 10 | 0 | 89 | -5 | -4 | x
COC(=O)c1ccccc1NC(=O)Nc1cccc(C)n1 | 7 | -2 | 99 | -1 | 2 | 43*
Brc1ccccc1OCCNCc1ccccc1 | 0 | -1 | 99 | 3 | -1 | 0
CCCCCCOc1ccc(/C(C)=N/NC2=NCCN2)cc1 | 11 | 59* | 103 | -1 | 1 | 0
COc1ccc2[nH]c(=O)c(CN(Cc3ccccc3)C(=S)NCC3CCCO3)cc2c1 (centres undefined) | -6 | -6 | 95 | -3 | 4 | 44*
COc1ccc(NC(=O)N(C)C[C@@H]2Oc3ccc(NS(=O)(=O)c4cccs4)cc3CC(=O)N([C@@H](C)CO)C[C@H]2C)cc1 | x | x | x | x | x | 1
